Laboratory results as given in ChEMBL document CHEMBL3784971, “Synthesis, characterization, antimicrobial and biofilm inhibitory studies of new esterquats” (Bioorg Med Chem Lett, 2016).
Values after ≈ are worked out from the molar mass of the structure shown. One block for each compound: values may come before it.

Key:
[1] = test system: Candida albicans; assay: Antimicrobial activity against Candida albicans MTCC 3017 assessed as growth inhibition after 24 hrs by agar well diffusion method; type: functional; conditions: MTCC 3017, 24 h
[2] = test system: Staphylococcus aureus; assay: Bactericidal activity against Staphylococcus aureus MLS16 MTCC 2940 after 24 hrs by serial dilution method; type: functional; conditions: MLS16 MTCC 2940, 24 h
[3] = test system: Raoultella planticola; assay: Bactericidal activity against Klebsiella planticola MTCC 530 after 24 hrs by serial dilution method; type: functional; conditions: MTCC 530, 24 h
[4] = test system: Staphylococcus aureus; assay: Antimicrobial activity against Staphylococcus aureus MLS16 MTCC 2940 assessed as growth inhibition after 24 hrs by agar well diffusion method; type: functional; conditions: MLS16 MTCC 2940, 24 h
[5] = test system: Candida albicans; assay: Antimicrobial activity against Candida albicans MTCC 227 assessed as growth inhibition after 24 hrs by agar well diffusion method; type: functional; conditions: MTCC 227, 24 h
[6] = test system: Pichia sporocuriosa; assay: Antimicrobial activity against Issatchenkia hanoiensis MTCC 4755 assessed as growth inhibition after 24 hrs by agar well diffusion method; type: functional; conditions: MTCC 4755, 24 h
[7] = test system: Candida albicans; assay: Antimicrobial activity against Candida albicans MTCC 4748 assessed as growth inhibition after 24 hrs by agar well diffusion method; type: functional; conditions: MTCC 4748, 24 h
[8] = test system: Candida albicans; assay: Antimicrobial activity against Candida albicans MTCC 3018 assessed as growth inhibition after 24 hrs by agar well diffusion method; type: functional; conditions: MTCC 3018, 24 h
[9] = test system: Candida albicans; assay: Antimicrobial activity against Candida albicans MTCC 183 assessed as growth inhibition after 24 hrs by agar well diffusion method; type: functional; conditions: MTCC 183, 24 h
[10] = test system: Staphylococcus aureus; assay: Antimicrobial activity against Staphylococcus aureus MTCC 96 assessed as growth inhibition after 24 hrs by agar well diffusion method; type: functional; conditions: MTCC 96, 24 h
[11] = test system: Candida albicans; assay: Fungicidal activity against Candida albicans MTCC 227 after 24 hrs by serial dilution method; type: functional; conditions: MTCC 227, 24 h
[12] = test system: Candida parapsilosis; assay: Fungicidal activity against Candida parapsilosis MTCC 1744 after 24 hrs by serial dilution method; type: functional; conditions: Lodderomyces parapsilosis, MTCC 1744, 24 h
[13] = test system: Candida albicans; assay: Fungicidal activity against Candida albicans MTCC 854 after 24 hrs by serial dilution method; type: functional; conditions: MTCC 854, 24 h
[14] = test system: Staphylococcus aureus; assay: Bactericidal activity against Staphylococcus aureus MTCC 96 after 24 hrs by serial dilution method; type: functional; conditions: MTCC 96, 24 h
[15] = test system: [Candida] aaseri; assay: Antimicrobial activity against Candida aaseri MTCC 1962 assessed as growth inhibition after 24 hrs by agar well diffusion method; type: functional; conditions: Yamadazyma aaseri, MTCC 1962, 24 h
[16] = test system: Nakaseomyces glabratus; assay: Fungicidal activity against Candida glabrata MTCC 3019 after 24 hrs by serial dilution method; type: functional; conditions: MTCC 3019, 24 h
[17] = test system: Candida albicans; assay: Antimicrobial activity against Candida albicans MTCC 854 assessed as growth inhibition after 24 hrs by agar well diffusion method; type: functional; conditions: MTCC 854, 24 h
[18] = test system: Nakaseomyces glabratus; assay: Antimicrobial activity against Candida glabrata MTCC 3019 assessed as growth inhibition after 24 hrs by agar well diffusion method; type: functional; conditions: MTCC 3019, 24 h
[19] = test system: Micrococcus luteus; assay: Bactericidal activity against Micrococcus luteus MTCC 2470 after 24 hrs by serial dilution method; type: functional; conditions: MTCC 2470, 24 h
[20] = test system: Pichia kudriavzevii; assay: Fungicidal activity against Candida krusei MTCC 3020 after 24 hrs by serial dilution method; type: functional; conditions: MTCC 3020, 24 h
[21] = test system: Escherichia coli; assay: Bactericidal activity against Escherichia coli MTCC 739 after 24 hrs by serial dilution method; type: functional; conditions: MTCC 739, 24 h
[22] = test system: Candida parapsilosis; assay: Antimicrobial activity against Candida parapsilosis MTCC 1744 assessed as growth inhibition after 24 hrs by agar well diffusion method; type: functional; conditions: Lodderomyces parapsilosis, MTCC 1744, 24 h
[23] = test system: Pseudomonas aeruginosa; assay: Antimicrobial activity against Pseudomonas aeruginosa MTCC 2453 assessed as growth inhibition after 24 hrs by agar well diffusion method; type: functional; conditions: MTCC 2453, 24 h
[24] = test system: Bacillus subtilis; assay: Antibiofilm activity against Bacillus subtilis MTCC 121 after 24 hrs by crystal violet staining based assay; type: functional, organism-based; conditions: MTCC 121, 24 h
Summary of the method: (§1)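 Biofilm inhibition tested for amine esters and esterquats. IC50 values (µg/mL) are the mean of three determinations, with ciprofloxacin as reference.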

[25] = test system: Pichia kudriavzevii; assay: Antimicrobial activity against Candida krusei MTCC 3020 assessed as growth inhibition after 24 hrs by agar well diffusion method; type: functional; conditions: MTCC 3020, 24 h
[26] = test system: [Candida] aaseri; assay: Fungicidal activity against Candida aaseri MTCC 1962 after 24 hrs by serial dilution method; type: functional; conditions: Yamadazyma aaseri, MTCC 1962, 24 h
[27] = test system: Candida albicans; assay: Fungicidal activity against Candida albicans MTCC 3017 after 24 hrs by serial dilution method; type: functional; conditions: MTCC 3017, 24 h
[28] = test system: Raoultella planticola; assay: Antimicrobial activity against Klebsiella planticola MTCC 530 assessed as growth inhibition after 24 hrs by agar well diffusion method; type: functional; conditions: MTCC 530, 24 h
[29] = test system: Candida albicans; assay: Fungicidal activity against Candida albicans MTCC 1637 after 24 hrs by serial dilution method; type: functional; conditions: MTCC 1637, 24 h
[30] = test system: Bacillus subtilis; assay: Bactericidal activity against Bacillus subtilis MTCC 121 after 24 hrs by serial dilution method; type: functional; conditions: MTCC 121, 24 h
[31] = test system: Candida albicans; assay: Antimicrobial activity against Candida albicans MTCC 3958 assessed as growth inhibition after 24 hrs by agar well diffusion method; type: functional; conditions: MTCC 3958, 24 h
[32] = test system: Candida albicans; assay: Fungicidal activity against Candida albicans MTCC 4748 after 24 hrs by serial dilution method; type: functional; conditions: MTCC 4748, 24 h
[33] = test system: Bacillus subtilis; assay: Antimicrobial activity against Bacillus subtilis MTCC 121 assessed as growth inhibition after 24 hrs by agar well diffusion method; type: functional; conditions: MTCC 121, 24 h
[34] = test system: Candida albicans; assay: Fungicidal activity against Candida albicans MTCC 7315 after 24 hrs by serial dilution method; type: functional; conditions: MTCC 7315, 24 h
[35] = test system: Staphylococcus aureus; assay: Antibiofilm activity against Staphylococcus aureus MTCC 96 after 24 hrs by crystal violet staining based assay; type: functional, organism-based; conditions: MTCC 96, 24 h; summary of the method: as §1
[36] = test system: Candida albicans; assay: Fungicidal activity against Candida albicans MTCC 3018 after 24 hrs by serial dilution method; type: functional; conditions: MTCC 3018, 24 h
[37] = test system: Micrococcus luteus; assay: Antimicrobial activity against Micrococcus luteus MTCC 2470 assessed as growth inhibition after 24 hrs by agar well diffusion method; type: functional; conditions: MTCC 2470, 24 h
[38] = test system: Candida albicans; assay: Fungicidal activity against Candida albicans MTCC 183 after 24 hrs by serial dilution method; type: functional; conditions: MTCC 183, 24 h
[39] = test system: Escherichia coli; assay: Antimicrobial activity against Escherichia coli MTCC 739 assessed as growth inhibition after 24 hrs by agar well diffusion method; type: functional; conditions: MTCC 739, 24 h
[40] = test system: Candida albicans; assay: Antimicrobial activity against Candida albicans MTCC 1637 assessed as growth inhibition after 24 hrs by agar well diffusion method; type: functional; conditions: MTCC 1637, 24 h
[41] = test system: Candida albicans; assay: Fungicidal activity against Candida albicans MTCC 3958 after 24 hrs by serial dilution method; type: functional; conditions: MTCC 3958, 24 h
[42] = test system: Pichia sporocuriosa; assay: Fungicidal activity against Issatchenkia hanoiensis MTCC 4755 after 24 hrs by serial dilution method; type: functional; conditions: MTCC 4755, 24 h
[43] = test system: Candida albicans; assay: Antimicrobial activity against Candida albicans MTCC 7315 assessed as growth inhibition after 24 hrs by agar well diffusion method; type: functional; conditions: MTCC 7315, 24 h
[44] = test system: Micrococcus luteus; assay: Antibiofilm activity against Micrococcus luteus MTCC 2470 after 24 hrs by crystal violet staining based assay; type: functional, organism-based; conditions: MTCC 2470, 24 h; summary of the method: as §1
[45] = test system: Staphylococcus aureus; assay: Antibiofilm activity against Staphylococcus aureus MLS16 MTCC 2940 after 24 hrs by crystal violet staining based assay; type: functional, organism-based; conditions: MLS16 MTCC 2940, 24 h; summary of the method: as §1

MIC [1]: 31.2 µg/mL
MIC [4]: 7.8 µg/mL
MIC [5]: 31.2 µg/mL
MIC [6]: 31.2 µg/mL
MIC [7]: 15.6 µg/mL
MIC [8]: 62.5 µg/mL
MIC [9]: 31.2 µg/mL
MIC [10]: 15.6 µg/mL
MIC [15]: 31.2 µg/mL
MIC [17]: 31.2 µg/mL
MIC [18]: 31.2 µg/mL
MIC [22]: 62.5 µg/mL
MIC [23]: > 125 µg/mL
IC50 [24]: 8.5 µg/mL
MIC [25]: 62.5 µg/mL
MIC [31]: 62.5 µg/mL
MIC [33]: 15.6 µg/mL
IC50 [35]: 9.1 µg/mL
MIC [37]: 7.8 µg/mL
MIC [39]: 15.6 µg/mL
MIC [40]: 62.5 µg/mL
MIC [43]: 31.2 µg/mL
IC50 [44]: 8.8 µg/mL
IC50 [45]: 22.2 µg/mL
Compound: CCCCCCCCCCCC[N+](C)(C)CCCCCCCCCCC(=O)OC.[Cl-]
MBC [2]: 31.2 µg/mL
MBC [3]: 15.6 µg/mL
MFC [11]: 31.2 µg/mL
MFC [12]: 62.5 µg/mL
MFC [13]: 62.5 µg/mL
MBC [14]: 31.2 µg/mL
MFC [16]: 31.2 µg/mL
MBC [19]: 31.2 µg/mL
MFC [20]: 62.5 µg/mL
MBC [21]: 31.2 µg/mL
MFC [26]: 62.5 µg/mL
MFC [27]: 62.5 µg/mL
MIC [28]: 7.8 µg/mL
MFC [29]: 62.5 µg/mL
MBC [30]: 31.2 µg/mL
MFC [32]: 31.2 µg/mL
MFC [34]: 31.2 µg/mL
MFC [36]: 62.5 µg/mL
MFC [38]: 31.2 µg/mL
MFC [41]: 31.2 µg/mL
MFC [42]: 62.5 µg/mL

MIC [1]: > 125 µg/mL
MIC [4]: > 125 µg/mL
MIC [10]: > 125 µg/mL
MIC [23]: > 125 µg/mL
MIC [33]: > 125 µg/mL
MIC [37]: > 125 µg/mL
MIC [39]: > 125 µg/mL
Compound: CCCCCCCCCCCCNCCCCCCCCCCC(=O)OC
MBC [2]: > 125 µg/mL
MBC [3]: > 125 µg/mL
MBC [14]: > 125 µg/mL
MBC [19]: > 125 µg/mL
MBC [21]: > 125 µg/mL
MIC [28]: > 125 µg/mL
MBC [30]: > 125 µg/mL

MIC [1]: 7.8 µg/mL (≈ 18.7 µM)
MIC [5]: 7.8 µg/mL (≈ 18.7 µM)
MIC [6]: 7.8 µg/mL (≈ 18.7 µM)
MIC [7]: 7.8 µg/mL (≈ 18.7 µM)
MIC [8]: 7.8 µg/mL (≈ 18.7 µM)
MIC [9]: 7.8 µg/mL (≈ 18.7 µM)
MIC [15]: 7.8 µg/mL (≈ 18.7 µM)
MIC [17]: 7.8 µg/mL (≈ 18.7 µM)
MIC [18]: 7.8 µg/mL (≈ 18.7 µM)
MIC [22]: 7.8 µg/mL (≈ 18.7 µM)
MIC [25]: 7.8 µg/mL (≈ 18.7 µM)
MIC [31]: 7.8 µg/mL (≈ 18.7 µM)
MIC [40]: 7.8 µg/mL (≈ 18.7 µM)
MIC [43]: 7.8 µg/mL (≈ 18.7 µM)
Compound: Clc1ccc(COC(Cn2ccnc2)c2ccc(Cl)cc2Cl)c(Cl)c1 (configuration not stated) [MICONAZOLE]
MFC [11]: 15.6 µg/mL (≈ 37.5 µM)
MFC [12]: 7.8 µg/mL (≈ 18.7 µM)
MFC [13]: 15.6 µg/mL (≈ 37.5 µM)
MFC [16]: 15.6 µg/mL (≈ 37.5 µM)
MFC [20]: 7.8 µg/mL (≈ 18.7 µM)
MFC [26]: 7.8 µg/mL (≈ 18.7 µM)
MFC [27]: 7.8 µg/mL (≈ 18.7 µM)
MFC [29]: 15.6 µg/mL (≈ 37.5 µM)
MFC [32]: 7.8 µg/mL (≈ 18.7 µM)
MFC [34]: 7.8 µg/mL (≈ 18.7 µM)
MFC [36]: 7.8 µg/mL (≈ 18.7 µM)
MFC [38]: 7.8 µg/mL (≈ 18.7 µM)
MFC [41]: 15.6 µg/mL (≈ 37.5 µM)
MFC [42]: 7.8 µg/mL (≈ 18.7 µM)
